Measured values: ChEMBL document CHEMBL2311448, “Enantioselective synthesis of derivatives and structure-activity relationship study in the development of NA255 as a novel host-targeting anti-HCV agent” (Bioorg Med Chem Lett, 2013)

What was measured:
[1] = Cytotoxicity against human Hepatoma cells; format: cell-based
[2] = Mean residence time in Sprague-Dawley rat plasma at 10 mg/kg, sc; format: ADME, organism-based; set-up: dose 10 mg/kg, route subcutaneous
Outline: (§1)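 Male Sprague–Dawley rats got a single subcutaneous dose of 10 mg/kg (n = 2) in 10% PEG300–10% HPCD in water. Plasma and liver concentrations were measured over time after dosing. Footnotes mark concentrations taken at 0.5 h and at 2 h postdosing. One compound was given as its tri-sodium salt.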

[3] = AUC in Sprague-Dawley rat liver at 10 mg/kg, sc; format: ADME, organism-based; set-up: dose 10 mg/kg, route subcutaneous; outline: as §1
[4] = Cmax in Sprague-Dawley rat liver at 10 mg/kg, sc at 2 hrs; format: ADME, organism-based; set-up: dose 10 mg/kg, route subcutaneous; outline: as §1
[5] = Mean residence time in Sprague-Dawley rat liver at 10 mg/kg, sc; format: ADME, organism-based; set-up: dose 10 mg/kg, route subcutaneous; outline: as §1
[6] = Half life in Sprague-Dawley rat liver at 10 mg/kg, sc; format: ADME, organism-based; set-up: dose 10 mg/kg, route subcutaneous; outline: as §1
[7] = AUC in Sprague-Dawley rat plasma at 10 mg/kg, sc; format: ADME, organism-based; set-up: dose 10 mg/kg, route subcutaneous; outline: as §1
[8] = Half life in Sprague-Dawley rat plasma at 10 mg/kg, sc; format: ADME, organism-based; set-up: dose 10 mg/kg, route subcutaneous; outline: as §1
[9] = Cmax in Sprague-Dawley rat plasma at 10 mg/kg, sc at 0.5 hrs; format: ADME, organism-based; set-up: dose 10 mg/kg, route subcutaneous; outline: as §1
[10] = system: Hepatitis C virus; assay: Antiviral activity against HCV infected in human hepatoma cells assessed as inhibition of viral replication; format: functional, organism-based, Hepacivirus hominis

Structure (SMILES) | CC50 [1] | IC50 [10] | further results
CCCCCCCC(=O)CCCCCC/C=C/[C@H](C(=O)N[C@@H](Cc1ccc(OCC=C(C)C)cc1)C(=O)O)[C@@](O)(CC(=O)O)C(=O)O | > 5 µM |  | 
CCCCCCCC(=O)CCCCCC/C=C/[C@H](C(=O)N[C@@H](Cc1ccc(-c2cccc(OC)c2)cc1)C(=O)[O-])[C@@](O)(CC(=O)[O-])C(=O)[O-].[Na+].[Na+].[Na+] |  |  | MRT [2]: 12.9 h; AUC [3]: 82900 ng·h/mL; Cmax [4]: 5920 ng/mL; MRT [5]: 16.1 h; half-life [6]: 1280 min; AUC [7]: 2590 ng·h/mL; half-life [8]: 888 min; Cmax [9]: 351 ng/mL
CC#CCOc1ccc(C[C@H](NC(=O)[C@@H](/C=C/CCCCCCC(=O)CCCCCCC)[C@@](O)(CC(=O)[O-])C(=O)[O-])C(=O)[O-])cc1.[Na+].[Na+].[Na+] |  |  | MRT [2]: 5.48 h; AUC [3]: 49600 ng·h/mL; Cmax [4]: 7100 ng/mL; MRT [5]: 7.3 h; half-life [6]: 285 min; AUC [7]: 3050 ng·h/mL; half-life [8]: 239 min; Cmax [9]: 604 ng/mL
CCCCCCCC(=O)CCCCCC/C=C/[C@H](C(=O)N[C@@H](Cc1ccc(OCc2ccccc2)cc1)C(=O)[O-])[C@@](O)(CC(=O)[O-])C(=O)[O-].[Na+].[Na+].[Na+] |  |  | MRT [2]: 13.6 h; AUC [3]: 100000 ng·h/mL; Cmax [4]: 6590 ng/mL; MRT [5]: 17 h; half-life [6]: 1640 min; AUC [7]: 2690 ng·h/mL; half-life [8]: 589 min; Cmax [9]: 209 ng/mL
CCCCCCCC(=O)CCCCCC/C=C/[C@H](C(=O)N[C@@H](CC1CCCCC1)C(=O)O)[C@@](O)(CC(=O)O)C(=O)O | > 5 µM | > 5000 nM | 
CCCCCCCC(=O)CCCCCC/C=C/[C@H](C(=O)N[C@@H](Cc1cccc2ccccc12)C(=O)O)[C@@](O)(CC(=O)O)C(=O)O | > 1 µM | > 1000 nM | 
CCCCCCCC(=O)CCCCCC/C=C/[C@H](C(=O)N[C@@H](Cc1ccc2ccccc2c1)C(=O)O)[C@@](O)(CC(=O)O)C(=O)O | > 5 µM | 14 nM | 
CCCCCCCC(=O)CCCCCC/C=C/[C@H](C(=O)N[C@@H](Cc1ccc(OC)cc1)C(=O)O)[C@@](O)(CC(=O)O)C(=O)O | > 5 µM | 6.4 nM | 
CCCCCCCC(=O)CCCCCC/C=C/[C@H](C(=O)N[C@@H](Cc1ccc(OCCC)cc1)C(=O)O)[C@@](O)(CC(=O)O)C(=O)O | > 5 µM | 2.6 nM | 
CCCCCCCC(=O)CCCCCC/C=C/[C@H](C(=O)N[C@@H](Cc1ccc(OCCCC)cc1)C(=O)O)[C@@](O)(CC(=O)O)C(=O)O | > 5 µM | 1.2 nM | 
CC#CCOc1ccc(C[C@H](NC(=O)[C@@H](/C=C/CCCCCCC(=O)CCCCCCC)[C@@](O)(CC(=O)O)C(=O)O)C(=O)O)cc1 | > 5 µM | 1.2 nM | 
CCCCCCCC(=O)CCCCCC/C=C/[C@H](C(=O)N[C@@H](Cc1ccc(OCCCN)cc1)C(=O)O)[C@@](O)(CC(=O)O)C(=O)O | > 1 µM | 38 nM | 
CCCCCCCC(=O)CCCCCC/C=C/[C@H](C(=O)N[C@@H](Cc1ccc(Oc2ccccc2)cc1)C(=O)O)[C@@](O)(CC(=O)O)C(=O)O | > 5 µM | 1.9 nM | 
CCCCCCCC(=O)CCCCCC/C=C/[C@H](C(=O)N[C@@H](Cc1ccc(OCc2ccccc2)cc1)C(=O)O)[C@@](O)(CC(=O)O)C(=O)O | > 5 µM | 0.32 nM | 
CCCCCCCC(=O)CCCCCC/C=C/[C@H](C(=O)N[C@@H](Cc1ccc(-c2ccccc2)cc1)C(=O)O)[C@@](O)(CC(=O)O)C(=O)O | > 5 µM | 1.6 nM | 
CCCCCCCC(=O)CCCCCC/C=C/[C@H](C(=O)N[C@@H](Cc1ccc(-c2cccc(OC)c2)cc1)C(=O)O)[C@@](O)(CC(=O)O)C(=O)O | > 1 µM | 2.6 nM | 
CCCCCCCC(=O)CCCCCC/C=C/[C@H](C(=O)N[C@@H](Cc1ccc(-c2cccnc2)cc1)C(=O)O)[C@@](O)(CC(=O)O)C(=O)O | > 1 µM | 10 nM | 
CCCCCCC(=O)CCCCCC/C=C/[C@H](C(=O)N[C@@H](Cc1ccc(OCCC(C)C)cc1)C(=O)O)[C@@](O)(CC(=O)O)C(=O)O | > 1 µM | 19 nM | 

Structure (SMILES) | CC50 [1] | IC50 [10] | further results
CCCC(=O)CCCCCC/C=C/[C@H](C(=O)N[C@@H](Cc1ccc(OCCC(C)C)cc1)C(=O)O)[C@@](O)(CC(=O)O)C(=O)O | > 5 µM | 800 nM | 
CCCCCCCCCC(=O)CCCC/C=C/[C@H](C(=O)N[C@@H](Cc1ccc(OCCC(C)C)cc1)C(=O)O)[C@@](O)(CC(=O)O)C(=O)O | > 1 µM | 5.1 nM | 
CCCCCC(=O)CCCCCCCC/C=C/[C@H](C(=O)N[C@@H](Cc1ccc(OCCC(C)C)cc1)C(=O)O)[C@@](O)(CC(=O)O)C(=O)O | > 1 µM | 1.4 nM | 
C=CCCCCCC(=O)CCCCCC/C=C/[C@H](C(=O)N[C@@H](Cc1ccc(OCCC(C)C)cc1)C(=O)O)[C@@](O)(CC(=O)O)C(=O)O | > 1 µM | 6.1 nM | 
CC(C)CCCCC(=O)CCCCCC/C=C/[C@H](C(=O)N[C@@H](Cc1ccc(OCCC(C)C)cc1)C(=O)O)[C@@](O)(CC(=O)O)C(=O)O | > 1 µM | 5.7 nM | 
CC(C)CCOc1ccc(C[C@H](NC(=O)[C@@H](/C=C/CCCCCCC(=O)Cc2ccccn2)[C@@](O)(CC(=O)O)C(=O)O)C(=O)O)cc1 | > 1 µM | > 1000 nM | 
CC(C)CCOc1ccc(C[C@H](NC(=O)[C@@H](/C=C/CCCCCCC(=O)CCc2ccccc2)[C@@](O)(CC(=O)O)C(=O)O)C(=O)O)cc1 | > 1 µM | 290 nM | 
CC(C)CCOc1ccc(C[C@H](NC(=O)[C@@H](/C=C/CCCCCCC(=O)CCC2CCCCC2)[C@@](O)(CC(=O)O)C(=O)O)C(=O)O)cc1 | > 1 µM | 32 nM | 
CCCCCCCC(=O)CCCCCC/C=C/[C@H](C(=O)N[C@H](Cc1ccc(OCCC(C)C)cc1)C(=O)O)[C@@](O)(CC(=O)O)C(=O)O | > 5 µM | > 5000 nM | 
CCCCCCCC(=O)CCCCCC/C=C/[C@H](C(=O)NCCc1ccc(OCCC(C)C)cc1)[C@@](O)(CC(=O)O)C(=O)O | > 5 µM | 1000 nM | 
CCCCCCCC(=O)CCCCCC/C=C/[C@H](C(=O)N[C@@H](Cc1ccc(OCCCC(C)C)cc1)C(=O)O)[C@@](O)(CC(=O)O)C(=O)O | > 1 µM | 12 nM | 
CCCCCCCC(=O)CCCCCC/C=C/[C@H](C(=O)N[C@@H](Cc1ccccc1)C(=O)O)[C@@](O)(CC(=O)O)C(=O)O | 13.9 µM | 17 nM | 
CCCCCCCC(=O)CCCCCC/C=C/[C@H](C(=O)N[C@@H](Cc1cccs1)C(=O)O)[C@@](O)(CC(=O)O)C(=O)O | > 1 µM | 490 nM | 
CCCCCCCC(=O)CCCCCC/C=C/[C@H](C(=O)N[C@@H](Cc1ccc(OCCC(C)C)cc1)C(=O)O)[C@@](O)(CC(=O)O)C(=O)O | > 5 µM | 1.4 nM | 
CCCCCCCC(=O)CCCCCCCC[C@H](C(=O)N[C@@H](Cc1ccc(OCCC(C)C)cc1)C(=O)O)[C@@](O)(CC(=O)O)C(=O)O | > 5 µM | 150 nM | 
CCCCCCCCCCCCCC/C=C/[C@H](C(=O)NC(Cc1ccc(OCC=C(C)C)cc1)C(=O)O)[C@@](O)(CC(=O)O)C(=O)O (some centres undefined) | > 50 µM | 155 nM | 
CCCCCCCCC(=O)CCCCCC/C=C/[C@H](C(=O)N[C@@H](Cc1ccc(OCCC(C)C)cc1)C(=O)O)[C@@](O)(CC(=O)O)C(=O)O | > 50 µM | 6.9 nM | 
CCCCCCCC(O)CCCCCC/C=C/[C@H](C(=O)N[C@@H](Cc1ccc(OCCC(C)C)cc1)C(=O)O)[C@@](O)(CC(=O)O)C(=O)O (mixture of isomers) | > 1 µM | 25 nM | 
